According to ChEMBL document CHEMBL1157101, “A series of alpha-heterocyclic carboxaldehyde thiosemicarbazones inhibit topoisomerase IIalpha catalytic activity” (J Med Chem, 2010):
The source made the active and inactive calls. The rule behind the calls is not given here.

Columns and labels:
LoVo = assay: Antiproliferative activity against human LoVo cells after 72 hrs by sulforhodamine B assay; assay type: functional, cell-based
Outline: (§1)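 Cells seeded and exposed in triplicate to graded compound concentrations for 72 h. Suspension cells read by MTT conversion to coloured product; adherent cells read by sulforhodamine B. IC50 (50% growth inhibition versus untreated control) derived by the Logit method.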

HT-29 [1] = assay: Inhibition of DNA synthesis in human HT-29 cells measured up to 8 hrs by BrdU incorporation assay; assay type: functional, cell-based
Outline: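 HT-29 cells; DNA synthesis measured by BrdU incorporation with flow detection.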

HL-60 = assay: Antiproliferative activity against human HL60 cells after 72 hrs by sulforhodamine B assay; assay type: functional, cell-based; settings: HL-60, 72 h, in the assay text read “MTT assay” for “sulforhodamine B assay”; outline: as §1
A549 = assay: Antiproliferative activity against human A549 cells after 72 hrs by sulforhodamine B assay; assay type: functional, cell-based; settings: A549, 72 h; outline: as §1
U-937 = assay: Antiproliferative activity against human U937 cells after 72 hrs by sulforhodamine B assay; assay type: functional, cell-based; settings: U-937, 72 h; outline: as §1
HeLa = assay: Antiproliferative activity against human HeLa cells after 72 hrs by sulforhodamine B assay; assay type: functional, cell-based; outline: as §1
SGC-7901 = assay: Antiproliferative activity against human SGC7901 cells after 72 hrs by sulforhodamine B assay; assay type: functional, cell-based; settings: SGC-7901, 72 h; outline: as §1
[2] = target: T1, DNA topoisomerase 2-alpha (Homo sapiens, UniProt P11388); assay: Inhibition of human topoisomerase 2alpha-mediated relaxation of pBR322 at 25 uM
[3] = target: T1, DNA topoisomerase 2-alpha; assay: Inhibition of human topoisomerase 2alpha binding to pBR322 DNA binding by electrophoretic mobility shift assay
Outline: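 Electrophoretic mobility shift assay. 0.2 μg supercoiled pBR322 with 200 nM human Topo IIα, ± compound, 10 min at 37 °C. Separated 90 min on 1% agarose containing 0.5 μg/mL ethidium bromide in TAE.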

CCRF S-180 [4] = assay: Antitumor activity against mouse S180 cells transplanted in Kunming mouse assessed as inhibition of tumor growth at 50 mg/kg/day, ip for 7 days; assay type: functional; settings: CCRF S-180, ip, 168 h, route intraperitoneal
Outline: (§2)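 Female Kunming mice, 7 weeks old, 18-22 g, inoculated sc in the right armpit with S-180 sarcoma. Dosing began the next day, ip daily for 7 days; normal saline given iv as control. Tumours excised and weighed after treatment. Inhibitory rate (%) = (mean control tumour weight − mean treated tumour weight)/mean control tumour weight × 100.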

CCRF S-180 [5] = assay: Antitumor activity against mouse S180 cells transplanted in Kunming mouse assessed as inhibition of tumor growth at 12.5 mg/kg/day, ip for 7 days; assay type: functional; settings: CCRF S-180, ip, 168 h, route intraperitoneal; outline: as §2
Mus musculus [6] = assay: Toxicity in Kunming mouse bearing mouse S180 cells assessed as change in body weight at 50 mg/kg/day, ip for 7 days (reference value: 17.9 g); assay type: organism-based, CCRF S-180; parameters: route intraperitoneal; settings: in vivo, 168 h
Outline: (§3)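 Female Kunming mice, 7 weeks old and 18-22 g, were inoculated sc in the right armpit with S-180 sarcoma. From the next day they received ip injections at the stated daily dose for 7 days, alongside a normal-saline control group. Body weight was recorded at the start and at the end of treatment.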

Mus musculus [7] = assay: Toxicity in Kunming mouse bearing mouse S180 cells assessed as change in body weight at 25 mg/kg/day, ip for 7 days (reference value: 17.9 g); assay type: organism-based, CCRF S-180; parameters: route intraperitoneal; settings: in vivo, 168 h; outline: as §3
[8] = target: T2, DNA topoisomerase 1 (Homo sapiens) (UniProt P11387); assay: Inhibition of human topoisomerase 1-mediated relaxation of pBR322 at 100 uM
T2 sequence (whole entry): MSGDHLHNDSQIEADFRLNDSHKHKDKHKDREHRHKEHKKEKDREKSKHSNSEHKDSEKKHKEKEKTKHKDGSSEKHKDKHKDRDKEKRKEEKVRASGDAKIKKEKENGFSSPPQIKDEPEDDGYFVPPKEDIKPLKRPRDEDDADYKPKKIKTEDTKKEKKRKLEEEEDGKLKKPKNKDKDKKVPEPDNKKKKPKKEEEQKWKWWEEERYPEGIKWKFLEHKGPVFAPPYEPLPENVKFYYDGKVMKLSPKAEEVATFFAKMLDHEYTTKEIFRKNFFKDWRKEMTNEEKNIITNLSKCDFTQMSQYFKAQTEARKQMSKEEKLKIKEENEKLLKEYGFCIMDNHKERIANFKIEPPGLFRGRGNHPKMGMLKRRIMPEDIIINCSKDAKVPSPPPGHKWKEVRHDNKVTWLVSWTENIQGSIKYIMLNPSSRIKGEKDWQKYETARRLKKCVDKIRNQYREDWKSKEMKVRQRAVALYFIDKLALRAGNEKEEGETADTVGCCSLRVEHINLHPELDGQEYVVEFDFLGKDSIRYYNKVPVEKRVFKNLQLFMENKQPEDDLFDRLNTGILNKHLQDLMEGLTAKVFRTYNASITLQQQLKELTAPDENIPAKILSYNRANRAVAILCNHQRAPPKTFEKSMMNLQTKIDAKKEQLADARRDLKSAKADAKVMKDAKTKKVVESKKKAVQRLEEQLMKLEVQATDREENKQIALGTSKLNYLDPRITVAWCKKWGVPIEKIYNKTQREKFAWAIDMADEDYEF

HL60/MX2 = assay: Cytotoxicity against human HL60/MX2 cells; assay type: functional, cell-based
NCI-H23 = assay: Antiproliferative activity against human NCI-H23 cells after 72 hrs by sulforhodamine B assay; assay type: functional, cell-based; settings: NCI-H23, 72 h; outline: as §1
KB = assay: Antiproliferative activity against human KB cells after 72 hrs by sulforhodamine B assay; assay type: functional, cell-based; outline: as §1
HT-29 [9] = assay: Cell cycle arrest in human HT-29 cells pretreated with aphidicolin for 1 hr assessed as accumulation at G1/S phase after 24 hrs by flow cytometry in presence of nocdazole; assay type: functional, cell-based
Outline: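 HT-29 cells stained with propidium iodide; cell-cycle distribution determined by flow cytometry.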

[10] = target: T1, DNA topoisomerase 2-alpha; assay: Inhibition of human topoisomerase 2alpha ATPase domain assessed as ATP hydrolysis
Outline: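 NADH-coupled ATPase assay at 37 °C in 100 μL. Contains 2 μg Topo IIα ATPase domain (or 18 nM Topo IIα), 0.2 μg pBR322, 1 mM ATP, 2 mM PEP, 0.16 mM NADH, 5 U pyruvate kinase and 8 U lactate dehydrogenase.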

[11] = target: T2, DNA topoisomerase 1 (Homo sapiens); assay: Inhibition of topoisomerase 1-mediated unwinding of supercoiled DNA assessed as DNA intercalation
Nucleic Acid = assay: Inhibition of Fenton's reaction mediated DNA strand break in Escherichia coli pBR322 by gel electrophoresis; assay type: nucleic-acid assay
Outline: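 pBR322 (0.2 μg) incubated 30 min at room temperature in 13 mM Hepes pH 7.2 with 1 mM H2O2 and 10 μM FeSO4 plus compound. Run on 1% agarose containing 0.1 μg/mL ethidium bromide at 90 V for 60 min. Bands quantified; % supercoiled = 1.4SC/(L+OC+1.4SC)×100.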

Mus musculus [12] = assay: Toxicity in Kunming mouse bearing mouse S180 cells assessed as change in body weight at 12.5 mg/kg/day, ip for 7 days (reference value: 17.9 g); assay type: organism-based, CCRF S-180; parameters: route intraperitoneal; settings: in vivo, 168 h; outline: as §3
HT-29 [13] = assay: Cytotoxicity against human HT-29 cells after 72 hrs in presence of FeSO4; assay type: functional, cell-based
[14] = target: T1, DNA topoisomerase 2-alpha; assay: Inhibition of human topoisomerase 2alpha-mediated decatenation of kDNA
Bel-7402 = assay: Antiproliferative activity against human Bel7402 cells after 72 hrs by sulforhodamine B assay; assay type: functional, cell-based; settings: Bel-7402, 72 h; outline: as §1

T1 sequence (P11388 whole entry): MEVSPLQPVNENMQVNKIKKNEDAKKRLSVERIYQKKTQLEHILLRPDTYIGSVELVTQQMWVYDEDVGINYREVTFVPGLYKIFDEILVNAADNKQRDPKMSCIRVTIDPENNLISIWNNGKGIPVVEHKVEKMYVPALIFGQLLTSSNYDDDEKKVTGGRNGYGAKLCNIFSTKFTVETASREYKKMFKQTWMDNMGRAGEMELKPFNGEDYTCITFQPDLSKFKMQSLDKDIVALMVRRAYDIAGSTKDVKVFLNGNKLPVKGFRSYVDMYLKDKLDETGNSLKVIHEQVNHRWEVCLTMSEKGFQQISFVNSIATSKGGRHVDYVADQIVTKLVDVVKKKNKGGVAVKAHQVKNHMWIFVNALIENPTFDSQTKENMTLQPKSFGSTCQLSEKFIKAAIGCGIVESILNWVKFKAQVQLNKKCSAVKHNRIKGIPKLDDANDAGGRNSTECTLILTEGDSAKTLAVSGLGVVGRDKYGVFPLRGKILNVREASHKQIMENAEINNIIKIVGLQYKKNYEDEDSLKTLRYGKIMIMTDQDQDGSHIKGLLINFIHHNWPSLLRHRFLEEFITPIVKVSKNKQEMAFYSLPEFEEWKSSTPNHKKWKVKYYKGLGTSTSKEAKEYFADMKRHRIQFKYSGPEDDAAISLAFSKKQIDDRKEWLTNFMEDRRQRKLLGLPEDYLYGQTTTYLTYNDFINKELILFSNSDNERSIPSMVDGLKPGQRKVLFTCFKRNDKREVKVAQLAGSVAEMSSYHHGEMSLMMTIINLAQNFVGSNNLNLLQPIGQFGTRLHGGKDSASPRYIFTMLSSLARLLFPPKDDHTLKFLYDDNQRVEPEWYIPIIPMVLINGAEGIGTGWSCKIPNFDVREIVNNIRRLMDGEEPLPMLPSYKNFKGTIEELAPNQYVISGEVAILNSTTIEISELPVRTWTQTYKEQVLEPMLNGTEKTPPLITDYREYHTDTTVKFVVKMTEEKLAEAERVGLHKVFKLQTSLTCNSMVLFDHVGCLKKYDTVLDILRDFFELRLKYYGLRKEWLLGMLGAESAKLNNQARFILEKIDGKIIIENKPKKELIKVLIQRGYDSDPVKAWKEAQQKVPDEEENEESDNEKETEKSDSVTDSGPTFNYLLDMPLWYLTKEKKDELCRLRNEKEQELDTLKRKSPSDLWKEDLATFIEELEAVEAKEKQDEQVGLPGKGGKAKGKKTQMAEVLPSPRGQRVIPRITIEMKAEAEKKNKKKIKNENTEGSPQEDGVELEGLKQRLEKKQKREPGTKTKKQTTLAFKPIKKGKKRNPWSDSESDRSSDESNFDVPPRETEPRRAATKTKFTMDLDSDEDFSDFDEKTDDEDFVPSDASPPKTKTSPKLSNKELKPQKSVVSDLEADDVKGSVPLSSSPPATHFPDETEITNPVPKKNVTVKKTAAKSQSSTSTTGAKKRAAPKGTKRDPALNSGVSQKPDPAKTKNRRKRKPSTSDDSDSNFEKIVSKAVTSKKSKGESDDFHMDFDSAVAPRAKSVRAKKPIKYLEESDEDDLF

IC50 (LoVo): 60 nM
IC50 (HL-60): 50 nM
IC50 (A549): 450 nM
IC50 (U-937): 30 nM
IC50 (HeLa): 90 nM
IC50 (SGC-7901): 30 nM
inhibition [2]: inactive
inhibition [3]: inactive
inhibition [8]: Active
IC50 (NCI-H23): 80 nM
IC50 (KB): 770 nM
inhibition [10]: Dose-dependent effect
inhibition [11]: inactive
inhibition (Nucleic Acid): Dose-dependent effect
inhibition [14]: Dose-dependent effect
IC50 (Bel-7402): 180 nM
SMILES: CN(C)C(=S)N/N=C/c1ccc2ccccc2n1
inhibition (HT-29 [1]): Dose-dependent effect
inhibition in vivo at 50 mg/kg/day (CCRF S-180 [4]): 76.7%
inhibition in vivo at 12.5 mg/kg/day (CCRF S-180 [5]): 17.6%
Activity (Mus musculus [6]): 20 g
Activity (Mus musculus [7]): 23.9 g
Activity (HL60/MX2): Active
Activity (HT-29 [9]): inactive
Activity (Mus musculus [12]): 29 g
inhibition (HT-29 [13]): Active
